Assay results from different studies.
Each line is one published result; the experiments were not run side by side.
SCTR: Secretin receptor (SCTR, Homo sapiens, UniProt P47872)
DHODH: Dihydroorotate dehydrogenase (quinone), mitochondrial (DHODH, Homo sapiens, UniProt Q02127)
PIK3CG: Phosphatidylinositol 4,5-bisphosphate 3-kinase catalytic subunit gamma isoform (PIK3CG, Homo sapiens, UniProt P48736)

CC1=NN(/C(=N/c2nnc(C)s2)Nc2ccc(C)c(C)c2)C(c2ccc(-c3cccc(C(F)(F)F)c3)cc2)S1 (centres unmarked)  EC50 (SCTR; cAMP, agonist, TR-FRET): 500 nM
Cc1noc(C)c1-c1cc(Cl)c(Nc2ccccc2C(=O)O)c(Cl)c1  IC50 (DHODH; enzyme activity, inhibitor, absorbance): 1400 nM
CC1=NN(/C(=N/c2nnc(C)s2)Nc2ccc(C)c(C)c2)C(c2ccc(-c3ccccc3)cc2)S1 (centres unmarked)  EC50 (SCTR; cAMP, agonist, TR-FRET): 700 nM
Cc1cc([C@@H](C)Nc2ccccc2C(=O)O)c2nc(N3CCC(F)(F)CC3)c(C#N)c(=O)n2c1  IC50 (PIK3CG; enzyme activity, inhibitor, ADP detection): > 10000 nM
Cc1nc(Nc2ccc3c(c2)/C(=C/c2ccccc2)C(=O)N3C)c2ccccc2n1  IC50 (PIK3CG; enzyme activity, inhibitor, ADP detection): 113 nM
CCn1ccc2c(Cc3ccc(C(F)(F)F)nc3)n(C)nc2c1=O  IC50 (DHODH; enzyme activity, inhibitor, absorbance): > 100000 nM
COc1cc2ncnc(N(C)c3ccc4c(c3)/C(=C/c3cccc(Cl)c3)C(=O)N4C)c2cc1OC  IC50 (PIK3CG; enzyme activity, inhibitor, ADP detection): 118 nM
Cc1ccc(N/C(=N\c2nnc(C(C)(C)C)s2)N2N=C(C(C)(C)C)SC2c2cc(F)c(F)c(F)c2)cc1C (centres unmarked)  EC50 (SCTR; cAMP, agonist, TR-FRET): > 50000 nM
CNC[C@H](O)c1cccc(O)c1  EC50 (Alpha-1D adrenergic receptor (ADRA1D, Homo sapiens, UniProt P25100); calcium signal, agonist): 17.4 nM
CCn1cc(C2CC2)c2c(CN3CCC(F)(F)C(C)(C)C3)n(C)nc2c1=O  IC50 (DHODH; enzyme activity, inhibitor, absorbance): > 100000 nM
Cc1nc(Nc2ccc3c(c2)CC(=O)N3)c2ccccc2n1  IC50 (PIK3CG; enzyme activity, inhibitor, ADP detection): 568 nM
CC[C@@](O)(c1cnc(C(F)(F)F)c(Cl)c1)c1c2ncn(C3CC3)c(=O)c2nn1C  IC50 (DHODH; enzyme activity, inhibitor, absorbance): 4000 to 6000 nM
CC1=NN(/C(=N/c2nnc(C)s2)Nc2ccc(C)c(C)c2)C(c2ccc(F)cc2)S1 (centres unmarked)  EC50 (SCTR; cAMP, agonist, TR-FRET): 800 nM
Cc1nc(Nc2ccc3c(c2)/C(=C/c2ccccc2Cl)C(=O)N3)c2ccccc2n1  IC50 (PIK3CG; enzyme activity, inhibitor, ADP detection): 34.5 nM
CC(=O)N(CC#Cc1cccc(C(N)=O)c1)C[C@H]1C[C@@H](n2ccc3c(Cl)ncnc32)[C@H](O)[C@@H]1O  Kd (Serine hydroxymethyltransferase, mitochondrial (SHMT2, Homo sapiens, UniProt P34897); binding, MST): 2110 nM
CCn1cc(C2CC2)c2c(CN3CCC(C)(F)CC3)n(C)nc2c1=O  IC50 (DHODH; enzyme activity, inhibitor, absorbance): > 100000 nM
Cc1nc(Nc2ccc3c(c2)C(C)(C)C(=O)N3C)c2ccccc2n1  IC50 (PIK3CG; enzyme activity, inhibitor, ADP detection): 389 nM
